Many of the other results were omitted from the sample, so hits are more common in it than they were.
KSHV LANA nucl: LANA-nucleosome interaction inhibition. FITC-LANA1-23 / chicken nucleosome fluorescence polarization; active compounds read low. z-score (test concentration not listed). 51,000 compounds, 0.3% hits;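 active means both repeat wells score below -2 in polarization z-score versus plate sample wells, excluding overly bright wells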
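Assay system: purified chicken nucleosomes with FITC-labelled LANA N-terminal peptide (1-23) / Probe or stimulus: 50 nM FITC-LANA1-23 probe / Compound dosing: pin-transferred compound, 100 nL / Times: compound with peptide–nucleosome mix 10–45 min at room temperature / Technique: fluorescence polarization, 480 nm excitation, 535 nm parallel and perpendicular emission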
Ab BasE inh: blocks the Acinetobacter baumannii siderophore enzyme BasE; purified BasE, fluorescence polarization binding displacement; inhibition, % (concentration not given with the values); 84,000 compounds, 0.1% hits; AID 485350; in the data active means inhibition above about 25%, passing the limit was not always enough;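 further: 0% = negative plate control signal and 100% = positive plate control signal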
* hit, by the source's call.

Results for O=C(NCc1ccc(F)cc1)c1cc(-c2ccccc2)n[nH]1 ?
Ab BasE inh: -5.9

What do the screens show for `N=C1/C(=C\c2cn(CCOc3ccccc3Cl)c3ccccc23)C(=O)N=C2SC=NN12`?
KSHV LANA nucl: -3.43*; Ab BasE inh: -18.5

What do the screens show for `O=C(O)COc1c(I)cc(Cl)c2cccnc12`?
Ab BasE inh: -0.4

How did CCN1CN=C(SCc2c(C)c(C)c(C)c(C)c2C)NC1 do in these assays?
Ab BasE inh: 0.0

Results for CC(=O)NN1C(=O)c2cccc3c(N(C)C)ccc(c23)C1=O ?
Ab BasE inh: 31.6*

Results for O=C1/C(=C/c2ccccc2)Oc2c1ccc(O)c2CN1CCCC1 ?
KSHV LANA nucl: 2.15; Ab BasE inh: 0.9

Results for COc1cc(S(=O)(=O)N2CCOCC2)cc(C(=O)OCC(=O)N2CCCc3ccccc32)c1OC ?
Ab BasE inh: 0.1

How did CC1(C)CC(=O)C(C=NCCC(=O)O)=C(O)C1 do in these assays?
Ab BasE inh: -0.2

What do the screens show for `C=CCN1C(=O)NC(=O)/C(=C\c2cn(Cc3ccccc3)c3ccccc23)C1=O`?
Ab BasE inh: 4.0

What do the screens show for `Cc1occc1-c1nnc(SCC(=O)NCc2ccc3c(c2)OCO3)n1CC(C)C`?
KSHV LANA nucl: -1.09; Ab BasE inh: 1.2

Results for O=C(c1ccccc1)N(Cc1nc(-c2ccccc2)no1)C1CCCCC1 ?
KSHV LANA nucl: -1.82; Ab BasE inh: 1.6

Results for CCN(CC)C(=O)Cn1cc(/C=C2\C(=O)NC(=O)N(CC)C2=O)c2ccccc21 ?
KSHV LANA nucl: -2.71*; Ab BasE inh: 1.3

How did S=c1[nH]ncc2ccccc12 do in these assays?
Ab BasE inh: 0.8

What do the screens show for `Cc1cccc(N(C)S(=O)(=O)c2cc(Br)cnc2N)c1`?
KSHV LANA nucl: -0.868; Ab BasE inh: -0.5

How did c1cnc2c(c1)NC1(CCCCC1)N2 do in these assays?
KSHV LANA nucl: -3.64*; Ab BasE inh: 29.1

How did CN1C(=O)c2ccccc2C(C(=O)N2CCCCCC2)C1c1cccs1 (centres undefined) do in these assays?
KSHV LANA nucl: -0.204; Ab BasE inh: 0.6

What do the screens show for `COC(=O)c1cc(-c2ccc(C)cc2)no1`?
KSHV LANA nucl: 0.407; Ab BasE inh: 1.2

Results for N#C/C(=C\C=C\c1ccco1)C(N)=S ?
KSHV LANA nucl: -0.629; Ab BasE inh: 33.2*

What do the screens show for `COc1cccc2c1C(=O)c1c(O)c3c(c(O)c1C2=O)C[C@@](O)(C(=O)CO)C[C@@H]3OC1C[C@H](N)[C@H](O)[C@H](C)O1` (some centres undefined)?
KSHV LANA nucl: -7.53*

What do the screens show for `CCCCCOc1ccc(C(CC(N)=O)CC(=O)O)cc1` (centres undefined)?
KSHV LANA nucl: -0.596; Ab BasE inh: 4.6

How did Fc1ccc(-c2nc3n(n2)Cc2ccccc2-3)cc1 do in these assays?
KSHV LANA nucl: 1.01; Ab BasE inh: -2.1

How did O=C1/C(=C\C=C\c2ccco2)SC(=S)N1NS(=O)(=O)c1ccccc1 do in these assays?
KSHV LANA nucl: -0.518; Ab BasE inh: 40.5*

Results for O=C(Nn1cnc2c(cnn2-c2ccccc2)c1=O)c1ccccc1 ?
KSHV LANA nucl: -2.08*; Ab BasE inh: 0.1

What do the screens show for `Nc1ccc(OCC2CCCO2)cc1` (centres undefined)?
KSHV LANA nucl: 0.337; Ab BasE inh: -2.4

Results for CCC(=O)Nn1cnc2c(cnn2-c2ccccc2)c1=O ?
KSHV LANA nucl: -2.23*; Ab BasE inh: -0.4

Results for O=C(O)C1CCCCN1Cc1cccc(F)c1 (centres undefined) ?
KSHV LANA nucl: 0.511; Ab BasE inh: -2.1

How did O=C(O)CCC(C(=O)O)N1C(=O)/C(=C/C=C/c2ccco2)SC1=S (centres undefined) do in these assays?
KSHV LANA nucl: -2.17*; Ab BasE inh: 9.4

How did CSC1=N/C(=C\c2ccccc2)C(=O)S1 do in these assays?
KSHV LANA nucl: -0.558; Ab BasE inh: 1.5

What do the screens show for `CCC(C)c1ccc(O)c(NC(=O)c2cccnc2)c1` (centres undefined)?
Ab BasE inh: -0.2

Results for N#Cc1ccccc1CNCc1cccs1 ?
KSHV LANA nucl: -2.13*; Ab BasE inh: -0.1

What do the screens show for `CCCn1c(C)c(Br)c(=O)n(C(C)(C)C)c1=O`?
Ab BasE inh: -0.1

How did CC1=CC(=O)C=C(C)C1=NS(=O)(=O)c1ccccc1 do in these assays?
Ab BasE inh: 25.8*

What do the screens show for `CC(C)[C@H](NS(=O)(=O)c1cccc(C(F)(F)F)c1)C(=O)OCc1nnc(-c2ccccc2)o1`?
Ab BasE inh: 2.4

What do the screens show for `Cc1cc(C)c2c(c1)c1nc3ccccc3nc1n2CC(=O)O`?
KSHV LANA nucl: -1.09; Ab BasE inh: 1.8

Results for O=c1ccc(-c2ccccc2)nn1Cc1ccncc1 ?
KSHV LANA nucl: -1.27; Ab BasE inh: 76.6*

From PubChem BioAssay
